Hits are enriched below; roughly 2% of the tested compounds scored in any of these assays.
zVAD death inh: L929 zVAD cell death inhibition; L929 zVAD necroptosis rescue, ATP luminescence, 24 h; with zVAD 60 µM; viability rescue, % at 10 µM; hit rate 0.38% among 220,000;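 active = activation, scaled between plate controls, above about 75%, limit read from the data; inactive = activation under that limit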;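 also: 0% = zVAD with DMSO and 100% = DMSO alone without zVAD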
Hep lipid drop: modulators of hepatic lipid droplet formation. inhibition, % at 6.5 µM. hit rate 0.4% among 240,000. AML12 mouse hepatocytes, oleate lipid droplets, BODIPY imaging;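 active = lipid droplet intensity inhibited by at least 50%, with more than 500 cells counted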
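material = mouse AML12 hepatocyte cell line, fixed after treatment | also added = 100 µM oleic acid challenge | doses = compound at 6.5 µM only | schedule = overnight exposure | technique = Image-based BODIPY and DAPI two-channel analysis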
RBBP9 inhibitor: blocks human serine hydrolase RBBP9; O75884; recombinant RBBP9, FP-Rh probe fluorescence polarization; inhibition, % at 7.94 µM; hit rate 0.2% among 220,000; AID 1515;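 active = inhibition above the campaign mean of all tested compounds plus 3 SD, cut at about 14% in these data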;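 also: plate controls were DMSO wells with RBBP9 for no effect and wells lacking RBBP9 protein for full effect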
Target sequence (O75884 whole entry, looked up): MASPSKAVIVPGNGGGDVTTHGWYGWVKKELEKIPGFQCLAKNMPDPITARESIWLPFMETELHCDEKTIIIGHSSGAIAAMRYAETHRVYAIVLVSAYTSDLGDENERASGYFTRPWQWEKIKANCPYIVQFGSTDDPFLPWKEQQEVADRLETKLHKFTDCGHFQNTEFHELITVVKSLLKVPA
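Assay system: recombinant human RBBP9; Reagent: Serine-hydrolase probe FP-Rh, 375 nM pre-mixing; Doses: 7.94 µM single dose, 0.794% DMSO; Incubation: 30 min then 45 min, 25 °C; Detection: fluorescence polarization (mP), excitation 525 nm, emission 598 nm; Evaluation: percent inhibition from mP, scaled between DMSO and no-protein wells.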
TNF necrop inh: TNF-alpha cell death inhibition in Jurkat FADD-/- cells | Jurkat FADD-/- TNF necroptosis rescue, ATP luminescence, 24 h; 0 = TNF only, 100 = no-TNF cells | hit rate 0.068% among 220,000 | activation (protection from cell death), % at 10 µM;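 active = activation, meaning protection from cell death, of at least 50% relative to plate controls; inactive = activation below 50%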;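 also: necroptosis triggered by 40 ng/mL TNF-alpha added together with compound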
PfM18AAP inh-1: PfM18AAP enzyme inhibition; recombinant PfM18AAP, H-Glu-NHMec fluorogenic cleavage; inhibition, % at 7.35 µM; hit rate 1.2% among 290,000; AID 1822;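 active = inhibition above the campaign mean inhibition over all tested compounds plus 3 SD, cut at about 28% in these data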;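 also: 0% = plate median of test compound wells and 100% = 2 mM ZnCl2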
TbHK1 inh: blocks Trypanosoma brucei hexokinase 1 activity | recombinant TbHK1, G6PDH-coupled NADH A340 | hit rate 0.11% among 220,000 | AID 1430 | inhibition, % at 10 µM;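 active = inhibition of 50% or more in the single-dose primary screen; inactive = inhibition below 50%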
PfM18AAP inh-2: PfM18AAP inhibition, confirmation; recombinant PfM18AAP, H-Glu-NHMec fluorogenic cleavage; shares compounds with PfM18AAP inh-1; hit rate 28% among 2,400; inhibition, % at 7.35 µM;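 active = mean inhibition over replicate wells above the hit cutoff set for the earlier primary screen, cut at about 29% in these data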;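 also: 0% = median of test compound wells and 100% = 2 mM ZnCl2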
CTSL1 counter: counter-screen for PFM18AAP inhibitors: confirmation of human cathepsin L inhibitors. inhibition, % at 5.96 µM. 2,400 tested, under 10 active. shares compounds with PfM18AAP inh-1. AID 2178. purified cathepsin L1, Z-Leu-Arg-MCA fluorescence;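 active = average inhibition across replicates above the hit cutoff set in the earlier primary screen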;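 also: 0% = median of test compound wells and 100% = Z-Phe-Ala-diazomethylketone 1 µM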
* = called active by the depositor; ? = inconclusive; · = not tested or not shown; ! = a repeat was not active.

SMILES	zVAD death inh	Hep lipid drop	RBBP9 inhibitor	TNF necrop inh	PfM18AAP inh-1	TbHK1 inh	PfM18AAP inh-2	CTSL1 counter
CC(C)c1oc(=O)cc2c1[C@@H](O)[C@H]1OC(=O)[C@@]3(C)C[C@@H](O)[C@@H](O)[C@@]2(C)C13 (stereo partly drawn)	24.1	-45.7	-0.9	-20.7	3.5	-4.5	·	·
O=C1NC(=O)N(Cc2ccccc2)C(=O)/C1=C\C=C\c1ccco1	0.0	-0.8	-9.2	-8.1	29.9*	2.3	·	·
Oc1ccc(CC2CC3CCN2CC3)cc1O (stereo not drawn)	0.5	·	-3.8	1.1	57.1*	-6.6	27.5	-3.9
C[C@H]1CCC/C=C/C2C[C@H](O)CC2[C@H](O)/C=C/C(=O)O1 (stereo partly drawn)	4.5	?	-10.3	17.5	1.3	1.2	·	·
O=C(Cn1cc(C=C2C(=O)NC(=O)NC2=O)c2ccccc21)NCC1CCCO1 (stereo not drawn)	·	7.1	·	·	31.7*	·	·	·
c1cncc(C2Nc3cccc4cccc(c34)N2)c1	-0.3	1.3	-1.7	-13.0	34.7*!	-19.6	·	·

Compound activity deposited in PubChem by several laboratories.
